Measured values as given in ChEMBL document CHEMBL1275246 (Bioorg Med Chem, 2010).

Columns and labels:
[1] = Lipophilicity, log D of compound in phosphate buffer solution at pH 7.4; format: physicochemical
Summary of the method: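 Formulated radiotracer partitioned between octanol and phosphate buffer pH 7.4: vortexed 2 min, centrifuged 2 min. Octanol layer serially re-extracted with fresh buffer to give six sample sets, each phase well-counted. logD = log(decay-corrected octanol activity ×10/decay-corrected buffer activity) for each set.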

[2] = Biodistribution in iv dosed baboon gall bladder by dynamic PET imaging analysis; format: ADME, organism-based; conditions: papio anubis, in vivo
Summary of the method: (§1)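 Female Papio anubis baboons; ketamine 10 mg/kg i.m. induction, then O2/N2O/isoflurane (1–4%). Radiotracer given through a radial arm vein catheter. Dynamic 3D PET over 90 min (55 frames), brain or torso in field of view. Regions of interest drawn on summed images give time-activity curves as decay-corrected %injected dose/cc.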

Brain = experiment: Biodistribution in iv dosed baboon brain after 2 to 10 mins by PET imaging analysis; format: ADME, organism-based; conditions: papio anubis, in vivo; summary of the method: as §1
[3] = Drug uptake in iv dosed baboon occipital cortex in presence of citalopram; format: ADME, organism-based; conditions: papio anubis, in vivo
Summary of the method: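 Citalopram-HBr 5.0 mg/kg (as free base) in 10 mL saline, filter-sterilized, i.v. bolus 20 min before radiotracer in anesthetized baboons. 90-min dynamic 3D brain PET. Region time-activity curves as decay-corrected %ID/cc.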

[4] = Drug uptake in iv dosed baboon occipital cortex in presence of altanserin; format: ADME, organism-based; conditions: papio anubis, in vivo
Summary of the method: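 Baboon pretreated with altanserin 0.5 mg/kg, dissolved in 2% HCl in EtOH, diluted with saline to 30 mL, filter-sterilized (final pH ~5.5). Given 15 min before i.v. radiotracer. Anesthetized animal (ketamine, then isoflurane). 90-min dynamic 3D brain PET; region curves as decay-corrected %ID/cc.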

[5] = Drug uptake in iv dosed baboon frontal cortex in presence of metergoline; format: ADME, organism-based; conditions: papio anubis, in vivo
Summary of the method: (§2)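 Baboons anesthetized (ketamine i.m., then isoflurane/N2O/O2). […] Dynamic 3D PET for 90 min, brain or torso in view. Region time-activity curves as decay-corrected %ID/cc.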

[6] = Fraction unbound in baboon plasma after 10 mins; format: ADME, cell-free; conditions: papio anubis
Summary of the method: (§3)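 Radiotracer in saline added to pooled baboon plasma (from ≥4 animals). Mixed by inversion, incubated 10 min at room temperature. Total activity sampled. Plasma then centrifuged 10 min through a Centrifree ultrafiltration unit and filtrate counted. %unbound = filtrate activity ×100/total activity.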

[7] = Drug uptake in iv dosed baboon occipital cortex in presence of metergoline; format: ADME, organism-based; conditions: papio anubis, in vivo; summary of the method: as §2
[8] = Plasma protein binding in baboon after 10 mins; format: ADME, cell-free; conditions: papio anubis, read-out: PPB; summary of the method: as §3
[9] = target: 5-hydroxytryptamine receptor 4 (Homo sapiens) (UniProt Q13639); experiment: Binding affinity to human cloned 5HT4 receptor
5-hydroxytryptamine receptor 4 (Homo sapiens), sequence (Q13639 whole entry): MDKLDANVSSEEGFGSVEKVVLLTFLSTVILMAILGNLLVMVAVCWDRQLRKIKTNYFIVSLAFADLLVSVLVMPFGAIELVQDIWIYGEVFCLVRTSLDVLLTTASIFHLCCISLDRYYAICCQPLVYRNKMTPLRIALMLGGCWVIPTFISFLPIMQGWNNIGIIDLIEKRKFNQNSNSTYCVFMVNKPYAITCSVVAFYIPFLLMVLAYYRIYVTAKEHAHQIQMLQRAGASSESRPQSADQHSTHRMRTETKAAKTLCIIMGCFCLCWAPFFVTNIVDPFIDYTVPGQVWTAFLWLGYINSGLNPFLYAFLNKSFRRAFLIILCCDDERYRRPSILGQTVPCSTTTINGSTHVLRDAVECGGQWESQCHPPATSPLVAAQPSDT

[10] = target: 5-hydroxytryptamine receptor 2B (Homo sapiens) (UniProt P41595); experiment: Displacement of [3H]LSD from human cloned 5HT2B receptor
[11] = target: Alpha-1A adrenergic receptor (Homo sapiens) (UniProt P35348); experiment: Displacement of [3H]prazosin from human cloned adrenergic alpha1A receptor
Alpha-1A adrenergic receptor (Homo sapiens), sequence (P35348 whole entry): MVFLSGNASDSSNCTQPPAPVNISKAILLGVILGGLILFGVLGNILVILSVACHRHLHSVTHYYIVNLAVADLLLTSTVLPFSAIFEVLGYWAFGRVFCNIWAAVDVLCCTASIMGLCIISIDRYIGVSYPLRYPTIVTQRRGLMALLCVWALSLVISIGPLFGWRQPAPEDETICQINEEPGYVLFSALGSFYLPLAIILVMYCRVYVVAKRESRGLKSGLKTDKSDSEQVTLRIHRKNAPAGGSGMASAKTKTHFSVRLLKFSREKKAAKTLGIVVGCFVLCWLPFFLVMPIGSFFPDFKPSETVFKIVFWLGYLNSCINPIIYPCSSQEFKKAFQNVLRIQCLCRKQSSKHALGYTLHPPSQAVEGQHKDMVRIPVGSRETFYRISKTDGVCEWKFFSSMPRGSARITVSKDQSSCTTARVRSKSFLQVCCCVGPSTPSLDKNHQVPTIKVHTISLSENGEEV

[12] = target: Alpha-2A adrenergic receptor (Homo sapiens) (UniProt P08913); experiment: Displacement of [3H]clonidine from human cloned adrenergic alpha-2a receptor
Alpha-2A adrenergic receptor (Homo sapiens), sequence (P08913 whole entry): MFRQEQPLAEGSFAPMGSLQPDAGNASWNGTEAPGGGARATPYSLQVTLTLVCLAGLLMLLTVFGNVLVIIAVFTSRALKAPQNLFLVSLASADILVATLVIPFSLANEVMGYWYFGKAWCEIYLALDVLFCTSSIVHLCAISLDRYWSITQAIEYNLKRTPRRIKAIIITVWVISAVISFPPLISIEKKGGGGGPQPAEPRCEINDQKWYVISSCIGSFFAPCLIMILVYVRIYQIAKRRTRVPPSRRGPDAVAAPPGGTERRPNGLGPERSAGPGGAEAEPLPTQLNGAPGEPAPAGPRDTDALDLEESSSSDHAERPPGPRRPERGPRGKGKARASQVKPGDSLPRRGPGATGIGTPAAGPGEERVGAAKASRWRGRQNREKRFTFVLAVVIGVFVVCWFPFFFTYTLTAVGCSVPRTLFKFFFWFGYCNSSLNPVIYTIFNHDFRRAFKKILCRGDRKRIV

[13] = target: D(2) dopamine receptor (Homo sapiens) (UniProt P14416); experiment: Displacement of [3H]N-methylspiperone from human cloned dopamine D2 receptor
D(2) dopamine receptor (Homo sapiens), sequence (P14416 whole entry): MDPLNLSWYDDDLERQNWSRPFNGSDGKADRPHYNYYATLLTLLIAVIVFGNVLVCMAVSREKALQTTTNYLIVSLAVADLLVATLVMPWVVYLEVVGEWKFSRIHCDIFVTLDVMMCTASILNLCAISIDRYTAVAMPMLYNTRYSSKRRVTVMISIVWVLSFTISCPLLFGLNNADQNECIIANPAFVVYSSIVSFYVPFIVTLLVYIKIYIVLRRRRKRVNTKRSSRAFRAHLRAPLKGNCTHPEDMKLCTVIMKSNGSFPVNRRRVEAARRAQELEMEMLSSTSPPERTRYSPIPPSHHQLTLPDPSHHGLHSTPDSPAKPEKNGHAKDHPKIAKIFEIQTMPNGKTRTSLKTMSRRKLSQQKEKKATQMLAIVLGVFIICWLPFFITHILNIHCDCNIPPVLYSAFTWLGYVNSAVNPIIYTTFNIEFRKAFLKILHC

[14] = target: 5-hydroxytryptamine receptor 1B (Homo sapiens) (UniProt P28222); experiment: Displacement of [3H][…] from human cloned 5HT1B receptor
[15] = target: Histamine H2 receptor (Homo sapiens) (UniProt P25021); experiment: Displacement of [3H]Tiotidine from human cloned histamine H2 receptor
Histamine H2 receptor (Homo sapiens), sequence (P25021 whole entry): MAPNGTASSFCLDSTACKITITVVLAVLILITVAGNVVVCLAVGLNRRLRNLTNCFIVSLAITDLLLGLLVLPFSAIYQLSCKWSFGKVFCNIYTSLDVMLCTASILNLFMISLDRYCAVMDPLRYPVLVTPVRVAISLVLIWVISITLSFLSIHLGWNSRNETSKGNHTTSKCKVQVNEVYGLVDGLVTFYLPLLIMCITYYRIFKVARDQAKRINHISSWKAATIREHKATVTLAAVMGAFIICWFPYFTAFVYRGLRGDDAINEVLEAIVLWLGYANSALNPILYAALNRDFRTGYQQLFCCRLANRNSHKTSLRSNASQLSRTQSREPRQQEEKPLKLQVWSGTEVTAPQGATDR

[16] = target: Muscarinic acetylcholine receptor M4 (Homo sapiens) (UniProt P08173); experiment: Displacement of [3H]QNB from human cloned muscarinic M4 receptor
[17] = target: Sodium-dependent noradrenaline transporter (Homo sapiens) (UniProt P23975); experiment: Displacement of [3H]nisoxetine from human cloned NET
[18] = target: 5-hydroxytryptamine receptor 5A (Homo sapiens) (UniProt P47898); experiment: Displacement of [3H]LSD from human cloned 5HT5A receptor
[19] = target: 5-hydroxytryptamine receptor 1D (Homo sapiens) (UniProt P28221); experiment: Displacement of [3H][…] from human cloned 5HT1D receptor
5-hydroxytryptamine receptor 1D (Homo sapiens), sequence (P28221 whole entry): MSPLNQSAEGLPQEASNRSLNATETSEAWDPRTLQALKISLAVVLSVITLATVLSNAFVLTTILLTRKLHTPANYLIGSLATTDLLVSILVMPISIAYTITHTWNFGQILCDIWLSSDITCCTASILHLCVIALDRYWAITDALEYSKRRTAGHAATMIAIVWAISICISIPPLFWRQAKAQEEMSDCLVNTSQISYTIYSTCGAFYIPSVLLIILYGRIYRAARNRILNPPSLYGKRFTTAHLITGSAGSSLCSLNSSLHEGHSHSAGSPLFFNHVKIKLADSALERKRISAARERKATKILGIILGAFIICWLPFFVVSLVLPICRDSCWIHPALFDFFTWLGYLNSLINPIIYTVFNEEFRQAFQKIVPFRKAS

[20] = target: 5-hydroxytryptamine receptor 2C (Rattus norvegicus) (UniProt P08909); experiment: Displacement of [3H]Mesulergine from rat cloned 5HT2C receptor
[21] = target: Alpha-1B adrenergic receptor (Homo sapiens) (UniProt P35368); experiment: Displacement of [3H]prazosin from human cloned adrenergic Alpha-1B receptor
Alpha-1B adrenergic receptor (Homo sapiens), sequence (P35368 whole entry): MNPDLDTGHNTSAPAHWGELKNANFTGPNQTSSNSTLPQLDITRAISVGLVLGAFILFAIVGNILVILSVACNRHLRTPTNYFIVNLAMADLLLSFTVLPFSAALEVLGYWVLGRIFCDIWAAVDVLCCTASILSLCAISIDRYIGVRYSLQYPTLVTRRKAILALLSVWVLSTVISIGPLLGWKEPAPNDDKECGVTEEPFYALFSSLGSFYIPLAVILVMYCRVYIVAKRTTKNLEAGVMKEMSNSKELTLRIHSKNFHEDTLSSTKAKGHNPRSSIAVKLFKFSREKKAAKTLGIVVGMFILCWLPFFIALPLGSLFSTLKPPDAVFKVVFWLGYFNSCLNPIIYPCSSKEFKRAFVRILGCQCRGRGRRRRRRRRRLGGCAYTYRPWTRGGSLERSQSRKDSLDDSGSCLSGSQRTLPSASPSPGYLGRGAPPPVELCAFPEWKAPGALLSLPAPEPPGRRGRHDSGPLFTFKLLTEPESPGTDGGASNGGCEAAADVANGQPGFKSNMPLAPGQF

[22] = target: 5-hydroxytryptamine receptor 1A (Homo sapiens) (UniProt P08908); experiment: Displacement of [3H]8-OH-DPAT from human cloned 5HT1A receptor
5-hydroxytryptamine receptor 1A (Homo sapiens), sequence (P08908 whole entry): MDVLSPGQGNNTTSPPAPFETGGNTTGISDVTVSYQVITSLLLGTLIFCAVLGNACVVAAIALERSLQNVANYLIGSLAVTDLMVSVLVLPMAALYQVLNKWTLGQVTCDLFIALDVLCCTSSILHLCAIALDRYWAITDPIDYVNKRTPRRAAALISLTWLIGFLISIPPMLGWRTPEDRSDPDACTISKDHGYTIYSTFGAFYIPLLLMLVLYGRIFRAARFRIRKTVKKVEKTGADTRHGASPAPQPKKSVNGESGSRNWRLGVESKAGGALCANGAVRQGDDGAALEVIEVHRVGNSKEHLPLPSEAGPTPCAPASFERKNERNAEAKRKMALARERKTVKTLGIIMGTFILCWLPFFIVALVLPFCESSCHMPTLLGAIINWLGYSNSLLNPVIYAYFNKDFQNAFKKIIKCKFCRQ

[23] = target: D(1A) dopamine receptor (Homo sapiens) (UniProt P21728); experiment: Displacement of [3H][…] from human cloned dopamine D1 receptor
[24] = target: 5-hydroxytryptamine receptor 3A (Homo sapiens) (UniProt P46098); experiment: Displacement of [3H]LY278584 from human cloned 5HT3 receptor
[25] = target: Histamine H4 receptor (Homo sapiens) (UniProt Q9H3N8); experiment: Displacement of [3H]histamine from human cloned histamine H4 receptor
[26] = target: 5-hydroxytryptamine receptor 1E (Homo sapiens) (UniProt P28566); experiment: Displacement of [3H]5-HT from human cloned 5HT1E receptor
[27] = target: Prostaglandin E2 receptor EP3 subtype (Homo sapiens) (UniProt P43115); experiment: Displacement of [3H]PGE2 from human cloned EP3 receptor
[28] = Biodistribution in iv dosed baboon heart by dynamic PET imaging analysis in presence of metergoline; format: ADME, organism-based; conditions: papio anubis, in vivo; summary of the method: as §2
[29] = target: Muscarinic acetylcholine receptor M2 (Homo sapiens) (UniProt P08172); experiment: Displacement of [3H]QNB from human cloned muscarinic M2 receptor
[30] = target: Prostaglandin E2 receptor EP4 subtype (Homo sapiens) (UniProt P35408); experiment: Displacement of [3H]PGE2 from human cloned EP4 receptor
[31] = target: Delta-type opioid receptor (Homo sapiens) (UniProt P41143); experiment: Displacement of [3H]DADLE from human cloned delta opioid receptor
Delta-type opioid receptor (Homo sapiens), sequence (P41143 whole entry): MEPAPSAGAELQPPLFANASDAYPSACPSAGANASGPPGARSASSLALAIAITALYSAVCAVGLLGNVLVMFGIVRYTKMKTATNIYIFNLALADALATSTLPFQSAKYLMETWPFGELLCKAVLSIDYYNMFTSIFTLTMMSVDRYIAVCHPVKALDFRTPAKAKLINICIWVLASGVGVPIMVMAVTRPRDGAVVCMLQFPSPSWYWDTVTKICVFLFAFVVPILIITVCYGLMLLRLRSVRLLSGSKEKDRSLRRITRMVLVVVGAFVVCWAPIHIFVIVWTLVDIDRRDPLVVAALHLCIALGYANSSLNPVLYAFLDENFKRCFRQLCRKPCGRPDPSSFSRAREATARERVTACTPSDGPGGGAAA

[32] = target: Kappa-type opioid receptor (Rattus norvegicus) (UniProt P34975); experiment: Displacement of [3H]U69593 from rat cloned kappa opioid receptor
[33] = target: D(3) dopamine receptor (Rattus norvegicus) (UniProt P19020); experiment: Displacement of [3H]N-methylspiperone from rat cloned dopamine D3 receptor
D(3) dopamine receptor (Rattus norvegicus), sequence (P19020 whole entry): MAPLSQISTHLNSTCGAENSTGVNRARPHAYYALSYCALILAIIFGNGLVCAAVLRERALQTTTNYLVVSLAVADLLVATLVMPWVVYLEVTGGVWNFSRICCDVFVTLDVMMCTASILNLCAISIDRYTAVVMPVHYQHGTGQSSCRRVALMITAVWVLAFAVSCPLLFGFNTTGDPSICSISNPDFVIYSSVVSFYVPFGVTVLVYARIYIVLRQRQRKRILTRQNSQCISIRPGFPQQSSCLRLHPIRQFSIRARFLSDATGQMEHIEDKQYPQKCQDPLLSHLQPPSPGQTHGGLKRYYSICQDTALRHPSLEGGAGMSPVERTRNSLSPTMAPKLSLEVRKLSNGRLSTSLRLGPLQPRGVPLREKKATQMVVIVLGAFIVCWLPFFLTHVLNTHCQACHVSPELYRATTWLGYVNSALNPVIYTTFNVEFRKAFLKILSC

[34] = target: Alpha-2C adrenergic receptor (Homo sapiens) (UniProt P18825); experiment: Displacement of [3H]clonidine from human cloned adrenergic alpha2c receptor
Alpha-2C adrenergic receptor (Homo sapiens), sequence (P18825 whole entry): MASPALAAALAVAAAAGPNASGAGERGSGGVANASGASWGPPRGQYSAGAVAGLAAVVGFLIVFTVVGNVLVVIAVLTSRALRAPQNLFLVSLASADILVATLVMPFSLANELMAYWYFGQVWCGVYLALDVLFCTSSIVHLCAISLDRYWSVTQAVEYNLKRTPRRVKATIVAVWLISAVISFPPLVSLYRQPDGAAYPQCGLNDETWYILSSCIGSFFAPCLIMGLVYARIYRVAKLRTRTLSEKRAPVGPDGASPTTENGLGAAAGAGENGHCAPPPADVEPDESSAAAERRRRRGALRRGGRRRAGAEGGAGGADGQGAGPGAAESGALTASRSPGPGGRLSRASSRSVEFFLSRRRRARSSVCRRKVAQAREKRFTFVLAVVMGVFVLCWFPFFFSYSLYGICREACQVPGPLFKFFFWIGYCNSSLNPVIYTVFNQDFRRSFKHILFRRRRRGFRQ

[35] = target: D(4) dopamine receptor (Homo sapiens) (UniProt P21917); experiment: Displacement of [3H]N-methylspiperone from human cloned dopamine D4 receptor
[36] = Biodistribution in iv dosed baboon heart by dynamic PET imaging analysis; format: ADME, organism-based; conditions: papio anubis, in vivo; summary of the method: as §1

**Q.** With CN1C[C@H](CN[11C](=O)OCc2ccccc2)C[C@@H]2c3cccc4c3c(cn4C)C[C@H]21 [[11C]-METERGOLINE] as the compound, how does the logD [1] read?
**A.** 3.3

**Q.** What about the Drug uptake [2] of the same compound?
**A.** 0.3 %ID

**Q.** What about the Drug uptake (Brain) of the same compound?
**A.** 0.01 %ID

**Q.** And the Drug uptake [3]?
**A.** Active

**Q.** And the Drug uptake [4]?
**A.** Not Active

**Q.** What about the Drug uptake [5] of the same compound?
**A.** Not Active

**Q.** And the Fu [6]?
**A.** 0.55%

**Q.** What about the Drug uptake [7] of the same compound?
**A.** Not Active

**Q.** What about the fraction unbound at 10 min [8] of the same compound?
**A.** < 0.01

**Q.** With CN1C[C@H](CNC(=O)OCc2ccccc2)C[C@@H]2c3cccc4c3c(cn4C)C[C@H]21 [METERGOLINE] as the compound, how does the Activity [9] read?
**A.** 1270 nM

**Q.** And the Activity [10]?
**A.** 2.6 nM

**Q.** And the Activity [11]?
**A.** 30 nM

**Q.** And the Activity [12]?
**A.** 31 nM

**Q.** And the Activity [13]?
**A.** 74 nM

**Q.** What about the Activity [14] of the same compound?
**A.** 28 nM

**Q.** And the Activity [15]?
**A.** 104 nM

**Q.** What about the Activity [16] of the same compound?
**A.** 36.9 nM

**Q.** And the Activity [17]?
**A.** 1130 nM

**Q.** And the Activity [18]?
**A.** 562 nM

**Q.** What about the Activity [19] of the same compound?
**A.** 0.9 nM

**Q.** And the Activity [20]?
**A.** 9.5 nM

**Q.** And the Activity [21]?
**A.** 123 nM

**Q.** What about the Activity [22] of the same compound?
**A.** 10 nM

**Q.** And the Activity [23]?
**A.** 9 nM

**Q.** And the Activity [24]?
**A.** > 10 µM

**Q.** And the Activity [25]?
**A.** 12.7 nM

**Q.** And the Activity [26]?
**A.** 1660 nM

**Q.** And the Activity [27]?
**A.** 21.7 nM

**Q.** And the Drug uptake [28]?
**A.** Active

**Q.** And the Activity [29]?
**A.** 17.7 nM

**Q.** What about the Activity [30] of the same compound?
**A.** 15.2 nM

**Q.** And the Activity [31]?
**A.** 18.9 nM

**Q.** And the Activity [32]?
**A.** 63.2 nM

**Q.** And the Activity [33]?
**A.** 14 nM

**Q.** And the Activity [34]?
**A.** 30 nM

**Q.** What about the Activity [35] of the same compound?
**A.** 4.9 nM

**Q.** And the Drug uptake [36]?
**A.** Active
